# Results from publication PMC5615838 (Toxicology Reports, 2016).
# Legend:
# [1] = tested on: GPCRs, ion channels, nuclear receptors, transporters; experiment: lead profiling receptor screen; format: binding; conditions: 10 μM
# CYP3A4 = CYP3A4 (Homo sapiens, UniProt P08684); experiment: CYP inhibition, LC–MS/MS assay in human liver microsomes; format: in vitro ADME; conditions: pooled human liver microsomes, probe midazolam
# How it was run: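 Follow-up CYP panel in pooled human liver microsomes with CYP-specific probe substrates; CYP-specific metabolites quantified by LC-MS/MS. Test compound at 10 μM. Percent inhibition reported.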
# [2] = definitive developmental toxicity study; format: in vivo, rat
# Chain of CYP3A4 (P08684 whole entry): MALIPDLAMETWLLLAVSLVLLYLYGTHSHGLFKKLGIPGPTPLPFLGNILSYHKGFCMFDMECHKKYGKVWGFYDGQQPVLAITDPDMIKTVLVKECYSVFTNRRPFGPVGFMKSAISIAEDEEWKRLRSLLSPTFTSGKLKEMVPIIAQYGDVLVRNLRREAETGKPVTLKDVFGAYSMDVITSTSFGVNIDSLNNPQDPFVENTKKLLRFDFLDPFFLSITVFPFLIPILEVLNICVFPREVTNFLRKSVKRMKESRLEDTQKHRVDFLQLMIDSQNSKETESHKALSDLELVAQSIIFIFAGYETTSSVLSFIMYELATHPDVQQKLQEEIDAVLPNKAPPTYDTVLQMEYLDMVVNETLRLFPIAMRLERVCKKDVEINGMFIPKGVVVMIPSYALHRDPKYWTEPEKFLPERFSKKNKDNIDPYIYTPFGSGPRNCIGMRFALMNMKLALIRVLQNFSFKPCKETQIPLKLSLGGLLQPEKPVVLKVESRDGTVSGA
smiles,measurement,setting,value
"Cc1noc(C)c1Cn1cc(N2C(=O)CN(Cc3cccc(O)c3)C2=O)cn1 [S6821, 3-(1-((3,5-dimethylisoxazol-4-yl)methyl)-1H-pyrazol-4-yl)-1-(3-hydroxybenzyl)imidazolidine-2,4-dione]",significant responses (≥50% inhibition or stimulation),[1],No significant responses
same,inhibition at 10 µM,CYP3A4,4%
same,"Malformations, fetuses (litters)","[2]; 125 mg/kg bw/day, of 347(25) evaluated",3(2)
same,"Malformations, fetuses (litters)","[2]; 500 mg/kg bw/day, of 364(25) evaluated",2(2)
same,"Malformations, fetuses (litters)","[2]; 1000 mg/kg bw/day, of 327(22) evaluated",4(3)
same,Corpora Lutea,"[2]; Mean, 125 mg/kg bw/day",15.4
same,Dead Fetuses,"[2]; Mean, 125 mg/kg bw/day",0.0
same,Fetal Wt.,"[2]; Mean, 125 mg/kg bw/day",5.7 g
same,"Fetuses, Sex F","[2]; Mean, 125 mg/kg bw/day",6.8
same,"Fetuses, Sex M","[2]; Mean, 125 mg/kg bw/day",7.1
same,Implant. Sites,"[2]; Mean, 125 mg/kg bw/day",14.6
same,Post- Implant. Loss,"[2]; Mean, 125 mg/kg bw/day",0.7
same,Pre- Implant. Loss,"[2]; Mean, 125 mg/kg bw/day",0.8
same,Resorptions Early,"[2]; Mean, 125 mg/kg bw/day",0.7
same,Resorptions Late,"[2]; Mean, 125 mg/kg bw/day",0.0
same,Corpora Lutea,"[2]; Mean, 500 mg/kg bw/day",16.6
same,Dead Fetuses,"[2]; Mean, 500 mg/kg bw/day",0.0
same,Fetal Wt.,"[2]; Mean, 500 mg/kg bw/day",5.6 g
same,"Fetuses, Sex F","[2]; Mean, 500 mg/kg bw/day",7.4
same,"Fetuses, Sex M","[2]; Mean, 500 mg/kg bw/day",7.2
same,Implant. Sites,"[2]; Mean, 500 mg/kg bw/day",15.4
same,Post- Implant. Loss,"[2]; Mean, 500 mg/kg bw/day",0.8
same,Pre- Implant. Loss,"[2]; Mean, 500 mg/kg bw/day",1.2
same,Resorptions Early,"[2]; Mean, 500 mg/kg bw/day",0.8
same,Resorptions Late,"[2]; Mean, 500 mg/kg bw/day",0.0
same,Corpora Lutea,"[2]; Mean, 1000 mg/kg bw/day",16.9
same,Dead Fetuses,"[2]; Mean, 1000 mg/kg bw/day",0.0
same,Fetal Wt.,"[2]; Mean, 1000 mg/kg bw/day",5.6 g
same,"Fetuses, Sex F","[2]; Mean, 1000 mg/kg bw/day",7.4
same,"Fetuses, Sex M","[2]; Mean, 1000 mg/kg bw/day",7.5
same,Implant. Sites,"[2]; Mean, 1000 mg/kg bw/day",15.8
same,Post- Implant. Loss,"[2]; Mean, 1000 mg/kg bw/day",0.9
same,Pre- Implant. Loss,"[2]; Mean, 1000 mg/kg bw/day",1.1
same,Resorptions Early,"[2]; Mean, 1000 mg/kg bw/day",0.9
same,Resorptions Late,"[2]; Mean, 1000 mg/kg bw/day",0.0
same,Dead Fetuses,"[2]; Total, 125 mg/kg bw/day",0
same,"Fetuses, Sex F","[2]; Total, 125 mg/kg bw/day",170
same,"Fetuses, Sex M","[2]; Total, 125 mg/kg bw/day",177
same,Implant. Sites,"[2]; Total, 125 mg/kg bw/day",364
same,Post- Implant. Loss,"[2]; Total, 125 mg/kg bw/day",17
same,Pre- Implant. Loss,"[2]; Total, 125 mg/kg bw/day",20
same,Resorptions Early,"[2]; Total, 125 mg/kg bw/day",17
same,Resorptions Late,"[2]; Total, 125 mg/kg bw/day",0
same,Corpora Lutea,"[2]; Total, 500 mg/kg bw/day",415
same,Dead Fetuses,"[2]; Total, 500 mg/kg bw/day",0
same,"Fetuses, Sex F","[2]; Total, 500 mg/kg bw/day",185
same,"Fetuses, Sex M","[2]; Total, 500 mg/kg bw/day",179
same,Implant. Sites,"[2]; Total, 500 mg/kg bw/day",384
same,Post- Implant. Loss,"[2]; Total, 500 mg/kg bw/day",20
same,Pre- Implant. Loss,"[2]; Total, 500 mg/kg bw/day",31
same,Resorptions Early,"[2]; Total, 500 mg/kg bw/day",19
same,Resorptions Late,"[2]; Total, 500 mg/kg bw/day",1
same,Corpora Lutea,"[2]; Total, 1000 mg/kg bw/day",372
same,Dead Fetuses,"[2]; Total, 1000 mg/kg bw/day",0
same,"Fetuses, Sex F","[2]; Total, 1000 mg/kg bw/day",162
same,"Fetuses, Sex M","[2]; Total, 1000 mg/kg bw/day",165
same,Implant. Sites,"[2]; Total, 1000 mg/kg bw/day",347
same,Post- Implant. Loss,"[2]; Total, 1000 mg/kg bw/day",20
same,Pre- Implant. Loss,"[2]; Total, 1000 mg/kg bw/day",25
same,Resorptions Early,"[2]; Total, 1000 mg/kg bw/day",20
same,Resorptions Late,"[2]; Total, 1000 mg/kg bw/day",0
same,NOAEL for both maternal toxicity and embryo/fetal development,"[2]; oral gavage, gestation days 6-20",NOAEL for both maternal toxicity and embryo/fetal development = 1000 mg/kg bw/day
